# Assay results reported in ChEMBL document CHEMBL2440102, “Furanylazaindoles: potent anticancer agents in vitro and in vivo” (J Med Chem, 2013).
# The source made the active and inactive calls. The rule behind the calls is not given here.
# What was measured:
# Tubulin (Homo sapiens) [1] = target: T1, Tubulin (Homo sapiens) (UniProt P68371+Q9H4B7+P0DPH7+P68366+Q13509+Q71U36+P04350+Q3ZCM7+P07437+P68363+Q9BQE3+Q6PEY2+Q13885+Q9BVA1+Q9BUF5); assay: Displacement of [3H]-colchicine from biotin-labeled tubulin (unknown origin) at 1 uM after 2 hrs by scintillation proximity assay relative to control; assay type: protein-complex assay
# Tubulin (Homo sapiens) [2] = target: T1, Tubulin (Homo sapiens); assay: Displacement of [3H]-colchicine from biotin-labeled tubulin (unknown origin) at 5 uM after 2 hrs by scintillation proximity assay relative to control; assay type: protein-complex assay
# MKN-45 = assay: Cytotoxicity against human MKN45 cells assessed as growth inhibition after 72 hrs by methylene blue staining-based assay; assay type: functional, cell-based; conditions: MKN-45, 72 h
# [3] = Cytotoxicity against human H460 cells assessed as growth inhibition after 72 hrs by methylene blue staining-based assay; assay type: functional, cell-based; conditions: NCI-H460, 72 h
# Tubulin = assay: Displacement of [3H]-colchicine from biotin-labeled tubulin (unknown origin) after 2 hrs by scintillation proximity assay; assay type: protein-complex assay, Homo sapiens
# [4] = Cytotoxicity against human KB-S15 cells overexpressing P-gp170/MDR assessed as growth inhibition after 72 hrs by methylene blue staining-based assay; assay type: functional, cell-based; conditions: KB-S15, 72 h
# HT-29 = assay: Cytotoxicity against human HT-29 cells assessed as growth inhibition after 72 hrs by methylene blue staining-based assay; assay type: functional, cell-based; conditions: HT-29, 72 h
# KB [5] = assay: Cytotoxicity against human KB cells assessed as growth inhibition after 72 hrs by methylene blue staining-based assay; assay type: functional, cell-based
# [6] = Cytotoxicity against human KB-VIN10 cells overexpressing P-gp170/MDR assessed as growth inhibition after 72 hrs by methylene blue staining-based assay; assay type: functional, cell-based; conditions: KB-VIN10, 72 h
# [7] = Cytotoxicity against human KB-7d cells overexpressing MRP assessed as growth inhibition after 72 hrs by methylene blue staining-based assay; assay type: functional, cell-based; conditions: KB7D
# [8] = Inhibition of bovine brain MAP-rich tubulin polymerization measured every 30 secs for 30 mins by turbidometric method; set-up: species or system Bos taurus
# HUVEC [9] = assay: Induction of vascular disrupting activity in HUVEC assessed as VEGF-induced tube formation at 100 to 1000 nM after 4 hrs by microscopic analysis; assay type: functional, cell-based; conditions: Homo sapiens
# HUVEC [10] = assay: Induction of vascular disrupting activity in HUVEC assessed as VEGF-induced tube formation at 1000 nM after 4 hrs by microscopic analysis; assay type: functional, cell-based; conditions: Homo sapiens
# How it was run: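 HUVECs plated at 2×10^4 cells/well on Matrigel in 20% FBS M199 with 20 ng/mL VEGF; capillaries formed over 4 h before compound or DMSO vehicle added. Imaged at addition and 4 h later; capillary tube networks counted manually under microscope (100×). Expressed relative to vehicle; mean ± SD of three separate experiments.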
# KB [11] = assay: Induction of microtubule depolymerization in human KB cells at 1 uM after 6 hrs by immunofluorescence microscopic analysis; assay type: cell-based
# How it was run: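 KB cells on coverslips exposed to compound for 6 h; fixed in MeOH/Me2CO (1:1) at -20 °C for 1 h, blocked with 5% skim milk in PBS for 1 h, then anti-α-tubulin monoclonal (1:500) for 2 h and FITC-conjugated secondary (1:200) for 1 h at room temperature. Microtubule network viewed by fluorescence microscopy.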
compound,measurement,setting,value
COc1ccc(S(=O)(=O)n2ccc3ccnc(-c4ccc(N(C)C)cc4)c32)cc1,inhibition,Tubulin (Homo sapiens) [1],41%
same,inhibition,Tubulin (Homo sapiens) [2],74%
COc1ccc(S(=O)(=O)n2ccc3ccnc(-c4ccc(C(F)(F)F)cc4)c32)cc1,inhibition,Tubulin (Homo sapiens) [1],35%
same,inhibition,Tubulin (Homo sapiens) [2],65%
COc1ccc(S(=O)(=O)n2ccc3ccnc(-c4ccc(Cl)cc4)c32)cc1,inhibition,Tubulin (Homo sapiens) [1],41%
same,inhibition,Tubulin (Homo sapiens) [2],72%
COc1ccc(S(=O)(=O)Nc2cccnc2Nc2ccc(O)cc2)cc1 [ABT-751],IC50,MKN-45,166 nM
same,IC50,[3],218 nM
same,Ki,Tubulin,1510 nM
same,IC50,[4],206 nM
same,IC50,HT-29,339 nM
same,IC50,KB [5],251 nM
same,IC50,[6],227 nM
same,IC50,[7],205 nM
same,IC50,[8],3300 nM
same,Activity,HUVEC [9],Active
COc1ccc(S(=O)(=O)n2ccc3ccnc(-c4ccccc4)c32)cc1,inhibition,Tubulin (Homo sapiens) [1],42%
same,inhibition,Tubulin (Homo sapiens) [2],63%
COc1ccc(S(=O)(=O)n2ccc3ccnc(-c4ccco4)c32)cc1,inhibition,Tubulin (Homo sapiens) [1],63%
same,Ki,Tubulin,380 nM
same,inhibition,Tubulin (Homo sapiens) [2],81%
O=c1[nH]cc(F)c(=O)[nH]1,Activity,HUVEC [10],inactive
COc1ccc(S(=O)(=O)n2ccc3ccnc(-c4ccncc4)c32)cc1,inhibition,Tubulin (Homo sapiens) [1],35%
same,inhibition,Tubulin (Homo sapiens) [2],59%
COc1ccc(S(=O)(=O)n2ccc3ccnc(-c4cccs4)c32)cc1,inhibition,Tubulin (Homo sapiens) [1],30%
same,inhibition,Tubulin (Homo sapiens) [2],70%
COc1ccc(S(=O)(=O)n2ccc3ccnc(-c4ccc([N+](=O)[O-])cc4)c32)cc1,inhibition,Tubulin (Homo sapiens) [1],21%
same,inhibition,Tubulin (Homo sapiens) [2],46%
CC[C@]1(O)C[C@H]2CN(CCc3c([nH]c4ccccc34)[C@@](C(=O)OC)(c3cc4c(cc3OC)N(C=O)[C@H]3[C@@](O)(C(=O)OC)[C@H](OC(C)=O)[C@]5(CC)C=CCN6CC[C@]43[C@@H]65)C2)C1 [VINCRISTINE],IC50,KB [5],0.6 nM
same,IC50,[7],1.2 nM
CC(=O)O[C@H]1C(=O)[C@@]2(C)[C@H]([C@H](OC(=O)c3ccccc3)[C@]3(O)C[C@H](OC(=O)[C@H](O)[C@@H](NC(=O)c4ccccc4)c4ccccc4)C(C)=C1C3(C)C)[C@]1(OC(C)=O)CO[C@@H]1C[C@@H]2O [PACLITAXEL],Activity,KB [11],inactive
same,IC50,KB [5],4.1 nM
same,IC50,[7],7.9 nM
COc1cc([C@@H]2c3cc4c(cc3[C@@H](O[C@@H]3O[C@@H]5CO[C@@H](C)O[C@H]5[C@H](O)[C@H]3O)[C@H]3COC(=O)[C@H]23)OCO4)cc(OC)c1O [ETOPOSIDE],IC50,[4],3500 nM
same,IC50,[6],23000 nM
same,IC50,[7],54000 nM
COc1cc2c(c(OC)c1OC)-c1ccc(OC)c(=O)cc1[C@@H](NC(C)=O)CC2 [COLCHICINE],IC50,MKN-45,11.5 nM
same,Activity,KB [11],Active
same,IC50,[3],19.8 nM
same,IC50,[4],35.4 nM
same,IC50,HT-29,15.2 nM
same,IC50,[6],122 nM
same,IC50,[7],51.8 nM
COc1ccc(/C=C\c2cc(OC)c(OC)c(OC)c2)cc1O [COMBRETASTATIN A4],IC50,[8],2100 nM
